Laboratory results from ChEMBL document CHEMBL1124992, “(Pyrimidinyloxy)acetic acids and pyrimidineacetic acids as a novel class of aldose reductase inhibitors” (J Med Chem, 1990).

Key:
[1] = biological target: Aldo-keto reductase family 1 member B1 (Bos taurus) (UniProt P16116); assay: In vitro inhibition of aldose reductase from the partially purified bovine lens at 10e-6 M concentration
Procedure, shortened: (§1)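 Bovine lens aldose reductase, partially purified, assayed spectrophotometrically following Hayman and Kinoshita. Each compound was tested at three concentrations, routinely in duplicate.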

[2] = biological target: Aldo-keto reductase family 1 member B1 (Bos taurus) (UniProt P16116); assay: In vitro inhibition of aldose reductase from the partially purified bovine lens at 10e-5 M concentration; procedure, shortened: as §1
[3] = biological target: Aldo-keto reductase family 1 member B1 (Bos taurus) (UniProt P16116); assay: In vitro inhibition of aldose reductase from the partially purified bovine lens at 10e-7 M concentration; procedure, shortened: as §1
Rattus norvegicus [4] = assay: In vivo inhibition of polyol accumulation in galactosemic rat diaphragm at dose 96 mg/kg administered perorally; type: functional; conditions: route oral
Procedure, shortened: (§2)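 Rats received a diet of 20% galactose for 4 days, with compound mixed into the diet. Galactitol was measured in trichloroacetic acid extracts of lens, sciatic nerve and diaphragm by a modified Kraml–Cosyns method. Values are % reduction versus galactosemic controls, compared by Dunnett's multiple comparison.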

Rattus norvegicus [5] = assay: In vivo inhibition of polyol accumulation in galactosemic rat diaphragm at dose 99 mg/kg administered perorally; type: functional; conditions: route oral; procedure, shortened: as §2
Rattus norvegicus [6] = assay: In vivo inhibition of polyol accumulation in galactosemic rat nerve at dose 99 mg/kg administered perorally; type: functional; conditions: route oral; procedure, shortened: as §2
Rattus norvegicus [7] = assay: In vivo inhibition of polyol accumulation in galactosemic rat diaphragm at dose 135 mg/kg administered perorally; type: functional; conditions: route oral; procedure, shortened: as §2
Rattus norvegicus [8] = assay: In vivo inhibition of polyol accumulation in galactosemic rat nerve at dose 78 mg/kg administered perorally; type: functional; conditions: route oral; procedure, shortened: as §2
Rattus norvegicus [9] = assay: In vivo inhibition of polyol accumulation in galactosemic rats lens; type: functional; conditions: Lens of camera-type eye, read-out: ID50 (the source's name)
Rattus norvegicus [10] = assay: In vivo inhibition of polyol accumulation in galactosemic rat diaphragm at dose 6 mg/kg administered perorally; type: functional; conditions: route oral; procedure, shortened: as §2
Rattus norvegicus [11] = assay: In vivo inhibition of polyol accumulation in galactosemic rats nerve; type: functional; conditions: read-out: ID50 (the source's name)
Rattus norvegicus [12] = assay: In vivo inhibition of polyol accumulation in galactosemic rat nerve at dose 6 mg/kg administered perorally; type: functional; conditions: route oral; procedure, shortened: as §2
Rattus norvegicus [13] = assay: In vivo inhibition of polyol accumulation in galactosemic rats diaphragm; type: functional; conditions: read-out: ID50 (the source's name)
Rattus norvegicus [14] = assay: In vivo inhibition of polyol accumulation in galactosemic rat diaphragm at dose 90 mg/kg administered perorally; type: functional; conditions: route oral; procedure, shortened: as §2
Rattus norvegicus [15] = assay: In vivo inhibition of polyol accumulation in galactosemic rat nerve at dose 90 mg/kg administered perorally; type: functional; conditions: route oral; procedure, shortened: as §2
Rattus norvegicus [16] = assay: In vivo inhibition of polyol accumulation in galactosemic rat diaphragm at dose 102 mg/kg administered perorally; type: functional; conditions: route oral; procedure, shortened: as §2
Rattus norvegicus [17] = assay: In vivo inhibition of polyol accumulation in galactosemic rat nerve at dose 97 mg/kg administered perorally; type: functional; conditions: route oral; procedure, shortened: as §2
Rattus norvegicus [18] = assay: In vivo inhibition of polyol accumulation in galactosemic rat diaphragm at dose 97 mg/kg administered perorally; type: functional; conditions: route oral; procedure, shortened: as §2
Rattus norvegicus [19] = assay: In vivo inhibition of polyol accumulation in galactosemic rat diaphragm at dose 112 mg/kg administered perorally; type: functional; conditions: route oral; procedure, shortened: as §2
Rattus norvegicus [20] = assay: In vivo inhibition of polyol accumulation in galactosemic rat nerve at dose 112 mg/kg administered perorally; type: functional; conditions: route oral; procedure, shortened: as §2
Rattus norvegicus [21] = assay: In vivo inhibition of polyol accumulation in galactosemic rat nerve at dose 93 mg/kg administered perorally; type: functional; conditions: route oral; procedure, shortened: as §2
Rattus norvegicus [22] = assay: In vivo inhibition of polyol accumulation in galactosemic rat lens at dose 93 mg/kg administered perorally; type: functional, Lens of camera-type eye; conditions: route oral; procedure, shortened: as §2
Rattus norvegicus [23] = assay: In vivo inhibition of polyol accumulation in galactosemic rat diaphragm at dose 82 mg/kg administered perorally; type: functional; conditions: route oral; procedure, shortened: as §2
Rattus norvegicus [24] = assay: In vivo inhibition of polyol accumulation in galactosemic rat nerve at dose 82 mg/kg administered perorally; type: functional; conditions: route oral; procedure, shortened: as §2
Rattus norvegicus [25] = assay: In vivo inhibition of polyol accumulation in galactosemic rat nerve at dose 151 mg/kg administered perorally; type: functional; conditions: route oral; procedure, shortened: as §2
Rattus norvegicus [26] = assay: In vivo inhibition of polyol accumulation in galactosemic rat nerve at dose 83 mg/kg administered perorally; type: functional; conditions: route oral; procedure, shortened: as §2
Rattus norvegicus [27] = assay: In vivo inhibition of polyol accumulation in galactosemic rat diaphragm at dose 83 mg/kg administered perorally; type: functional; conditions: route oral; procedure, shortened: as §2
Rattus norvegicus [28] = assay: In vivo inhibition of polyol accumulation in galactosemic rat nerve at dose 105 mg/kg administered perorally; type: functional; conditions: route oral; procedure, shortened: as §2
Rattus norvegicus [29] = assay: In vivo inhibition of polyol accumulation in galactosemic rat diaphragm at dose 105 mg/kg administered perorally; type: functional; conditions: route oral; procedure, shortened: as §2

Row | Compound | inhibition [1] | inhibition [2] | inhibition [3] | further results
1 | CSc1nc(CC(C)(C)C)nc(OCC(=O)O)c1C#N | 96% | 95% | 85% | –
2 | Cc1nc(N2CCN(Cc3ccccc3)CC2)c(C#N)c(=O)n1CC(=O)O | 89% | 92% | 64% | –
3 | CSc1nc(-c2ccccc2)nc(OCC(=O)O)c1C#N | 87% | 92% | 75% | Reduction (Rattus norvegicus [4]): 55%
4 | CC(C)(C)c1nc(OCC(=O)O)c(C#N)c(SCc2ccc(Br)cc2F)n1 | 93% | 98% | 93% | Reduction (Rattus norvegicus [5]): 47%; Reduction (Rattus norvegicus [6]): 28%
5 | Cc1nc(NCC2CCCCC2)c(C#N)c(=O)n1CC(=O)O | 91% | 93% | 72% | –
6 | Cc1nc(-c2ccccc2)nc(OCC(=O)O)c1C#N | 88% | 92% | 79% | –
7 | CC(C)(C)c1nc(OCC(=O)O)c(C#N)c(SCc2ccc(Br)cc2)n1 | 95% | 95% | 95% | Reduction (Rattus norvegicus [7]): 58%
8 | CSc1nc(C(C)C)nc(OCC(=O)O)c1C#N | 97% | 98% | 88% | Reduction (Rattus norvegicus [8]): 37%
9 | Cc1nc(NCc2cccnc2)c(C#N)c(=O)n1CC(=O)O | 90% | 88% | 30% | –
10 | COC(=O)c1c(SC)nc(C2CCCCC2)n(CC(=O)O)c1=O | 1% | 5% | – | –
11 | COc1ccc2c(C(=S)N(C)CC(=O)O)cccc2c1C(F)(F)F [TOLRESTAT] | – | – | – | ED50 (Rattus norvegicus [9]): 178 mg/kg; Reduction (Rattus norvegicus [10]): 90%; ED50 (Rattus norvegicus [11]): 8 mg/kg; Reduction (Rattus norvegicus [12]): 53%; ED50 (Rattus norvegicus [13]): 1.5 mg/kg
12 | CSc1nc(C(C)C)n(CC(=O)O)c(=O)c1C#N | 96% | 96% | 94% | –
13 | Cc1nc(-c2cccc3ccccc23)nc(OCC(=O)O)c1C#N | 85% | 93% | 46% | –
14 | CSc1nc(C)n(CC(=O)O)c(=O)c1C#N | 84% | 86% | 74% | –
15 | N#Cc1c(-c2ccccc2)nc(-c2cccc3ccccc23)n(CC(=O)O)c1=O | 68% | 84% | 29% | –
16 | Cc1nc(NCc2cccnc2)cc(=O)n1CC(=O)O | 18% | 53% | – | –
17 | CC(C)Sc1nc(C(C)C)n(CC(=O)O)c(=O)c1C#N | 97% | 96% | 91% | –

Row | Compound | inhibition [1] | inhibition [2] | inhibition [3] | further results
18 | CSc1nc(C2CCCCC2)n(CC(=O)O)c(=O)c1C#N | – | 98% | 89% | Reduction (Rattus norvegicus [14]): 42%; Reduction (Rattus norvegicus [15]): 47%
19 | CSc1nc(C2CCCCC2)n(CC(=O)O)c(=O)c1S(=O)(=O)c1ccccc1 | 0% | 3% | – | –
20 | CC(C)c1nc(SCc2ccccc2)c(C#N)c(=O)n1CC(=O)O | 98% | 96% | 94% | Reduction (Rattus norvegicus [16]): 38%
21 | CSc1nc(C(C)(C)C)nc(OCC(=O)O)c1C(N)=O | 42% | 81% | 10% | –
22 | CC(C)(C)c1nc(OCC(=O)O)c(C#N)c(SCc2ccccc2)n1 | 85% | 86% | 82% | Reduction (Rattus norvegicus [17]): 46%; Reduction (Rattus norvegicus [18]): 67%
23 | N#Cc1c(OCC(=O)O)nc(-c2cccc3ccccc23)nc1-c1ccccc1 | 76% | 79% | 53% | –
24 | CCCCCCSc1nc(C(C)(C)C)nc(OCC(=O)O)c1C#N | – | – | – | Reduction (Rattus norvegicus [19]): 60%; Reduction (Rattus norvegicus [20]): 43%
25 | N#Cc1c(SCc2ccc(Br)cc2F)nc(C2CCCCC2)n(CC(=O)O)c1=O | – | 96% | 92% | Reduction (Rattus norvegicus [21]): 50%; Reduction (Rattus norvegicus [22]): 15%
26 | CC(C)Sc1nc(C(C)(C)C)nc(OCC(=O)O)c1C#N | 91% | 92% | 89% | Reduction (Rattus norvegicus [23]): 19%; Reduction (Rattus norvegicus [24]): 37%
27 | Cc1nc(N2CCC(Cc3ccccc3)CC2)c(C#N)c(=O)n1CC(=O)O | 88% | 90% | 81% | –
28 | COC(=O)c1c(OCC(=O)O)nc(C(C)(C)C)nc1SC | 2% | 13% | – | –
29 | N#Cc1c(Cc2cccc3ccccc23)nc(-c2cccc3c(Br)cccc23)n(CC(=O)O)c1=O | 85% | 93% | 46% | Reduction (Rattus norvegicus [25]): 30%
30 | CSc1nc(C(C)(C)C)nc(OCC(=O)O)c1C#N | 88% | 89% | 82% | Reduction (Rattus norvegicus [26]): 35%; Reduction (Rattus norvegicus [27]): 32%
31 | CC(C)(C)c1nc(OCC(=O)O)c(C#N)c(SCC2CCCCC2)n1 | 96% | 97% | 88% | Reduction (Rattus norvegicus [28]): 70%; Reduction (Rattus norvegicus [29]): 60%
32 | Cc1nc(NCc2ccccc2)c(C#N)c(=O)n1CC(=O)O | 90% | 96% | 76% | –
33 | N#Cc1c(-c2ccccc2)nc(-c2cccc3c(Br)cccc23)n(CC(=O)O)c1=O | 71% | 82% | 22% | –
34 | CSc1nc(C)nc(OCC(=O)O)c1C#N | 84% | 90% | 55% | –
